Assay outcomes from PubChem.
KCNK3 block – human KCNK3 channel inhibition, primary screen; AID 602410; B-score at 10 µM; O14649; 340,000 tested, 0.84% active; CHO-KCNK3 thallium flux, FluxOR fluorescence; hits give low values;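 active = B-score under library mean minus 4 SD, starting fluorescence ratio at most library mean plus 5 SD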;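 note: more negative B-score means stronger inhibition of thallium flux through KCNK3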
Target sequence (O14649 whole entry, looked up): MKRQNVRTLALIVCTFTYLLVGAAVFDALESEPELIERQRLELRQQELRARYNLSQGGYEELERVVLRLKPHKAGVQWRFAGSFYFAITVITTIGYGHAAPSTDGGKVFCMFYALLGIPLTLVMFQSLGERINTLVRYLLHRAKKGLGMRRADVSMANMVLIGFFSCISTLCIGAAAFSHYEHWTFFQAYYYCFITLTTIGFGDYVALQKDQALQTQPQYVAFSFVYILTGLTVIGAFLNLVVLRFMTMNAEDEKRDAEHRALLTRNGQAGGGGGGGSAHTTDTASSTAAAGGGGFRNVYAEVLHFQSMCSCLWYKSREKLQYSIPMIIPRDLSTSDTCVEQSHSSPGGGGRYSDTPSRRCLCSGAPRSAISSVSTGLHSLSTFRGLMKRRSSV
hERG rescue – hERG (human) protection from proarrhythmic block | 310,000 tested, 0.51% active | AID 1511 | CHO-hERG, FluxOR thallium flux, dofetilide IC70 present | Q12809 | activation (rescue from dofetilide block), less the hit threshold, % at 10 µM;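 active = activation above the mean of controls blocked by dofetilide plus 5 SD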;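 note: thallium influx through hERG after potassium depolarization seen as dye fluorescence rise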
KCNK9 block – blocks the human KCNK9 two-pore domain potassium channel | Q9NPC2 | B-score at 10 µM | HEK293 KCNK9, FluxOR thallium flux fluorescence; hits give low values | 310,000 tested, 1.2% active;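 active = ratio B-score over 3 SD below the library mean, with starting fluorescence within 5 SD of its mean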;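 note: negative B-score means less thallium flux so channel inhibition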
KCNQ1 block – inhibitors of human KCNQ1 potassium channel | CHO-K1 KCNQ1, FluxOR thallium flux fluorescence; hits give high values | B-score at 10 µM | 310,000 tested, 1.3% active;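 active = compounds whose thallium flux B-score, printed positive for inhibition, exceeds three library SD while starting fluorescence stays within three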;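 note: channel opened by potassium depolarization with thallium stimulus after 20 min compound exposure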
KCNQ1 act – human KCNQ1 channel potentiation or activation; 310,000 tested, 0.35% active; CHO-K1 KCNQ1, thallium flux FluxOR fluorescence; hits give high values; AID 2648; B-score at 10 µM; P51787;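 active = fluorescence ratio B-score, a plate-corrected score, at least three library SD, with initial intensity B-score within 5 SD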
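Assay system: CHO-K1 cells stably expressing KCNQ1; Medium: assay buffer with matched DMSO; Also added: K+/Tl+ depolarizing stimulus; Dosing: single dose; Timing: dye 90 min, compound 20 min, room temperature; Measured by: kinetic FluxOR thallium fluorescence, 10-s 1-Hz baseline, 110-s post-stimulus read; Read-out: peak-minus-minimum fluorescence over initial fluorescence, negative-control normalized, B-scored.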
Kir21 inh – blocks the mouse Kir2.1 inward-rectifier potassium channel; HEK293-Kir2.1, FluxOR thallium flux fluorescence; hits give low values; B-score at 10 µM; AID 1672; P35561; 310,000 tested, 0.85% active;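 active = fluorescence ratio B-score at or below minus 3 SD of library scores, with starting-brightness B-score within 2 SD, cut at about -4.2 in these data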;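 note: channel flux triggered by added potassium and thallium sulfate stimulus; B-score of peak minus minimum fluorescence over baseline after thallium stimulus; more negative B-score means stronger Kir2.1 block with less thallium influx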
KCNK9 inh conf – confirmation of human KCNK9 potassium channel inhibitors; HEK293 KCNK9 cells, FluxOR thallium flux fluorescence; inhibition, % at 10 µM; AID 492992; shares compounds with KCNK9 block; 4,900 tested, 43% active;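 active = thallium signal inhibited by more than 5 SD of the compound-free buffer control wells, on both duplicate plates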;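 note: 0% = assay buffer control wells without compound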
Kir2-1 spec – selectivity of KCNK9 modulators against mouse Kir2.1; shares compounds with KCNK9 block; Kir2.1 cells, FluxOR thallium flux fluorescence; inhibition, % at 10 µM; 4,900 tested, 4% active;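 active = thallium signal drop more than 5 SD beyond the mean of the no-compound control wells, seen in both duplicate plates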;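 note: signal is fluorescence rise after thallium addition divided by baseline fluorescence; plate controls were assay buffer only for no effect and full block by chlorpromazine control for full effect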
KCNK9 uninduced – second counter-screen for KCNK9 modulators: effect in non-induced cells | non-induced KCNK9-HEK293, FluxOR thallium flux | 4,900 tested, 40% active | inhibition, % at 10 µM | shares compounds with KCNK9 block;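 active = thallium signal drop beyond 5 SD of the untreated control mean, on both duplicate plates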;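 note: plate controls were buffer only IC0 wells for no effect and SID17386958 at its maximal inhibitory level for full effect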
Starred values were filed as active, the others as inactive; i = inactive; . = no result given. Rows were chosen to be rich in hits. Some 3.8% of all compounds tested hit in one or more screens of this group.

SMILES	KCNK3 block	hERG rescue	KCNK9 block	KCNQ1 block	KCNQ1 act	Kir21 inh	KCNK9 inh conf	Kir2-1 spec	KCNK9 uninduced
Cc1cc(C)n(CC(=O)NC2CCCc3c2cnn3-c2ccc(C)c(C)c2)n1 (stereo unspecified)	i	-7	i	i	i	1.4	.	.	.
O=C(O)c1ccc(/C=N/n2cc(-c3ccccc3)[nH]c2=S)cc1	i	-9	i	i	i	-1.8	.	.	.
Cc1ccc(NC(=O)N2CCCC(c3nc(-c4ccc(F)cc4)no3)C2)cc1 (stereo unspecified)	i	-7	i	i	i	-1.2	.	.	.
CCOc1ccccc1Cn1c(=O)oc2ccc(C)cc21	i	.	.	.	.	.	.	.	.
Cn1cnc2cc(NCc3ccccc3O)ccc21	i	1	i	i	i	0.56	.	.	.
FCCCOc1ccc(/C=N/OCc2ccc(Cl)cc2Cl)cc1	i	-3	i	i	i	-0.85	i	i	i
Cc1cc(NC(=O)CSc2nc3c(c(=O)n2-c2ccccc2)SC(C)C3)no1 (stereo unspecified)	i	-12	i	i	i	-0.37	.	.	.
COc1ccc(S(=O)(=O)Nc2c(C)nc3nc[nH]n3c2=O)cc1	i	-3	i	i	i	2.4	.	.	.
CCOCCCNC(=O)c1cc(Sc2nnc(C)s2)nc2ccccc12	i	-11	i	i	i	1.1	.	.	.
O=S(=O)(c1cccc2cccnc12)N1CCN(Cc2ccc3c(c2)OCO3)CC1	i	0	i	i	i	-0.55	i	i	i
CC(=O)[C@@]1(O)CC[C@H]2[C@@H]3CCC4=CC(=O)CC[C@]4(C)[C@H]3CC[C@@]21C	i	-3	i	i	i	0.46	.	.	.
Cc1ccc(F)c([C@H]2[C@H]3C=CC[C@@H](C)[C@@H]3C(=O)N2Cc2ccccc2)c1	i	-26	-8.6*	i	i	-0.15	52%*	i	60%*
N#Cc1cn(CCOc2ccc(F)cc2)c2ccccc12	i	-8	i	i	i	1.5	.	.	.
COc1cccc(NC(=O)C(c2ccccc2)N2CCCCC2)c1 (stereo unspecified)	i	-10	i	i	i	-1.4	.	.	.
CCc1ccc(CNC(=O)C2CCCN(S(=O)(=O)N3CC(C)CC(C)C3)C2)cc1 (stereo unspecified)	i	-7	-8.2*	i	i	0.8	38%*	i	i
O=C(Oc1ccc2[nH]cc(CCN3C(=O)c4ccccc4C3=O)c2c1)c1ccco1	i	-12	-11*	i	i	-1.6	26%*	i	i
O=C(CCOc1ccccc1)N1CCN(S(=O)(=O)c2cccs2)CC1	i	-9	i	i	i	0.45	.	.	.
CC(C)c1ccc(N(CC(=O)NCc2cccnc2)S(=O)(=O)c2ccccc2)cc1	i	-7	i	i	i	0.44	.	.	.
Cc1ccc(C(c2nnnn2Cc2cccs2)N2CCN(Cc3ccc4c(c3)OCO4)CC2)cc1 (stereo unspecified)	i	-18	-12*	i	i	-2.2	i	i	32%*
CCN1C(=O)C(CC(=O)Nc2ccc(OC)cc2)N(CCCN2CCN(c3ccc(F)cc3)CC2)C1=S (stereo unspecified)	i	-5	i	i	i	0.23	.	.	.
COc1ccc(NC(=S)Nc2ccc(C)c(Cl)c2)cc1OC	i	-8	i	i	i	-3.4	.	.	.
COc1cccc(/C=N/NC(=O)c2nc(-c3ccccc3)cc(-c3ccccc3)n2)c1	i	-20	-8.5*	i	i	-0.2	34%*	i	i
COc1ccc(O[C@@H]2O[C@H](COC(C)=O)[C@@H](OC(C)=O)[C@H](OC(C)=O)[C@H]2NC(C)=O)cc1	i	-2	i	i	i	-0.01	.	.	.
